From paper PMC3076219 (European journal of immunology, 2009)

Tests used:
CXCR2 [1] = experiment: CXCR2 surface expression on neutrophils, flow cytometry; assay type: cell-based, human
[2] = system: 125I-CXCL8 specific binding sites on neutrophils (CXCR1/2); experiment: Competition with 125I-CXCL8 for binding to neutrophils; set-up: species or system human; details: 1.25 nM 125I-CXCL8, 2h on ice, triplicate, dose-dependent, Fig. 5B
THP-1 cells = experiment: Migration of THP-1 cells, 24-well Transwell; assay type: cell-based; details: LL-37 5 µM, CXCL1 50 nM, WKYMVm 5 µM, ATP 50 µM, BzATP 50 µM; 2 h, 37°C; Fig. 7E
Procedure, shortened: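 CFSE-labelled monocytes or THP-1 cells (5 µM, 5 min RT) at 2×10^6/mL in phenol-red-free RPMI 1640 with 1% FBS went in the Transwell upper chamber (3-µm pores). Stimuli in the lower chamber included CXCL1 50 nM, WKYMVm 5 µM and ATP/BzATP 50 µM. Cells were used with or without 20 min preincubation with 10 µM CXCR2 antagonist. Incubation at 37 °C lasted 90 min for monocytes and 2 h for THP-1. Lower-well cells were read at 495 nm against a standard curve, in quadruplicate.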

CXCR2 [3] = experiment: Confocal analysis of CXCR2 internalization in neutrophils; assay type: cell-based, human; details: LL-37 5 µM or CXCL8 50 nM, 1 h, 37°C; Fig. 8
Procedure, shortened: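 Neutrophils came from citrated donor blood by dextran sedimentation and Ficoll gradient. […] Cells were fixed in 2% paraformaldehyde, permeabilised with saponin and blocked with human serum. Anti-CXCR1 or anti-CXCR2 mAb (4°C), then Alexa 488 anti-mouse IgG, DAPI mount, confocal imaging; three independent experiments.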

[4] = system: CXCR2 transfected HEK293 cells; experiment: Secondary necrosis of CXCR2 transfected HEK293 cells; assay type: cell-based; details: Supporting information Fig. 4
CXCR2 [5] = experiment: Block of anti-CXCR2 antibody binding to neutrophils; assay type: cell-based, human; details: LL-37 treated neutrophils; Supporting Information Fig. 6A
[6] = system: CXCR1 transfected HEK293 cells; experiment: Secondary necrosis of CXCR1 transfected HEK293 cells; assay type: cell-based; details: Supporting information Fig. 4
CXCR2 [7] = details: LL-37 treated neutrophils; ref [15]; cited from earlier work
neutrophils = details: ref [13]; cited from earlier work
[8] = cited from earlier work
CD4+ T cells = details: ref [3], [9], [10]; cited from earlier work
mast cells = details: ref [3], [9], [10]; cited from earlier work

LL-37: ~4.5 kD active α-helical peptide, C-terminal domain of human cathelicidin hCAP18
down-regulation of CXCR2 in time course compared to untreated controls (CXCR2 [1]; LL-37 5 µM, at 3h, p<0.001, Fig. 1B, four independent experiments): 50%
CXCR2 surface expression at 10 µM (CXCR2 [1]; LL-37 10 µM, 3h): a further reduction was observed at 10 µM
maximum competition of 125I-CXCL8 binding ([2]; 2×10^6 cells): around 50%
displacement of 125I-CXCL8 [2]: partly displace
stimulation of migration of THP-1 cells (THP-1 cells): but not THP-1 cells
CXCR2 translocation (internalization) (CXCR2 [3]): translocation of CXCR2 but not CXCR1 to the cytoplasmic granules
generation of secondary necrotic cells, HEK293/CXCR2 [4]: generation of secondary necrotic cells
block of anti-CXCR2 antibody binding (CXCR2 [5]): did not block anti-CXCR2 antibodiy binding
generation of secondary necrotic cells, HEK293/CXCR1 [6]: generation of secondary necrotic cells
down-regulation among 21 cell surface markers (CXCR2 [7]): only CXCR2 was specifically down-regulated
inhibition of spontaneous neutrophil apoptosis (neutrophils): potent inhibitor of spontaneous neutrophil apoptosis
wound neovascularization ([8]; ref [7]): promotes wound neovascularization
re-epithelialization of healing skin ([8]; ref [8]): re-epithelialization of healing skin
migration of CD4+ T cells (CD4+ T cells): migration of human peripheral monocytes, neutrophils, CD4+ T cells
migration of mast cells (mast cells): migration of human peripheral monocytes, neutrophils, CD4+ T cells, and mast cells
